Assays:
[1] = Drug uptake in liver of SCID mouse xenografted with human UMUC3 cells at 0.47 micromol/kg, iv pretreated with compound followed by light irradiation at a dose of 135 J/cm2 and 75 mW/cm2 measured after 2 to 24 hrs by IVIS analysis; format: ADME, organism-based; conditions: in vivo, time 2-24 hrs, dose 0.47 µmol/kg
How it was run: (§1)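 Female SCID mice with UMUC3 flank/shoulder tumors, 3 per group. PS in 1% Tween80/5% dextrose given iv at 0.47, 0.25 or 0.125 μmol/kg. Whole-body fluorescence imaging by IVIS at several times after injection; average radiant efficiency measured in tumor, liver and skin.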

[2] = Drug uptake in skin of SCID mouse xenografted with human UMUC3 cells at 0.47 micromol/kg, iv pretreated with compound followed by light irradiation at a dose of 135 J/cm2 and 75 mW/cm2 measured after 2 to 24 hrs by IVIS analysis; format: ADME, organism-based, Skin of body; conditions: in vivo, time 2-24 hrs, dose 0.47 µmol/kg; how it was run: as §1
[3] = Drug uptake in human FaDu clone 49 cells assessed as increase in drug retention at 1.6 uM in RPMI medium with 10% FBS followed by 48 hrs chase period by inverted fluorescence microscopic analysis
[4] = Drug uptake in human CFSE-stained HN-121 cells assessed as increase in drug retention at 1.6 uM in medium with 10% FBS followed by 48 hrs chase period by inverted fluorescence microscopic analysis; format: ADME, cell-based; conditions: hn-121, 48 h
[5] = Drug uptake in tumor of SCID mouse xenografted with human UMUC3 cells at 0.47 micromol/kg, iv pretreated with compound followed by light irradiation at a dose of 135 J/cm2 and 75 mW/cm2 measured after 2 to 24 hrs by IVIS analysis; format: ADME, organism-based, Neoplasm; conditions: in vivo, time 2-24 hrs, dose 0.47 µmol/kg; how it was run: as §1
FaDu = test: Photosensitizing activity in human FaDu cells assessed as reduction in cell viability pretreated with compound for 24 hrs followed by light irradiation at 1 J/cm2 and measured after 48 hrs by MTT assay; format: functional, cell-based; conditions: light or radiation study
How it was run: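 Cells seeded at 0.01–0.05 x 10⁶ cells/ml; PS added 24 h after plating, top dose 1600 nM with 2-fold serial dilutions. Plates given 0 or 1 J/cm² light. MTT added 48 h later, formazan dissolved in DMSO, absorbance at 570 nm; IC50 from curve fitting.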

UMUC3 = test: Photosensitizing activity in human UMUC3 cells assessed as reduction in cell viability pretreated with compound for 24 hrs followed by light irradiation at 1 J/cm2 and measured after 48 hrs by MTT assay; format: functional, cell-based; conditions: UMUC3, light or radiation study
How it was run: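 Cells plated 0.01x10⁶ to 0.05x10⁶ cells/ml and allowed to adhere 24 h before photosensitizer was added, top dose 1600 nM with 2-fold serial dilutions. Plates received no light (0 J/cm²) or 1 J/cm² at 565 mW, 15 cm spot. After 48 h, MTT added for 3 h, formazan solubilized in DMSO and read at 570 nm; IC₅₀ fitted from dose-response.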

[6] = Drug uptake in human HN-166 cells assessed as increase in drug retention retention at 3 uM in medium with 10% FBS incubated for 5 hrs followed by 40 hrs chase period by inverted fluorescence microscopic analysis; format: ADME, cell-based; conditions: hn-166, 5 h
How it was run: (§2)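 Five-day co-cultures of HN-143 tumor epithelial cells and HN-166 tumor fibroblasts, both primary head & neck tumor cultures grown on collagen-1 under selective media. PS in 10% FBS medium for 5 h, then 40 h chase without PS. Phase-contrast and fluorescence images taken at 100X with 500 ms exposure; signal normalized to recording time and cell number.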

[7] = Drug uptake in human HN-143 cells assessed as increase in drug retention retention at 3 uM in medium with 10% FBS incubated for 5 hrs followed by 40 hrs chase period by inverted fluorescence microscopic analysis; format: ADME, cell-based; conditions: hn-143, 5 h; how it was run: as §2
[8] = Drug uptake in human HNT1 cells at 3.2 uM incubated for 30 mins in DMEM media with 10% FBS followed by […] in compound-free medium by inverted fluorescence microscopic analysis; format: ADME, cell-based; conditions: hnt1, 0.5 h, in the assay text read “in serum-free medium” for “in DMEM media with 10% FBS”
How it was run: (§3)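 Confluent HNT1 cultures (passage 116) given 3.2 μM PS for 30 min in serum-free medium, then 5 h in serum-containing medium with PS, then 15 h chase in serum medium without PS. Fluorescence recorded at 100X with varied camera exposures and quantified digitally; pixel signal normalized to time and cell number.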

[9] = Drug uptake in human HNT1 cells at 3.2 uM incubated for 30 mins in serum free medium followed by […] in compound-free medium by inverted fluorescence microscopic analysis; format: ADME, cell-based; conditions: hnt1, 0.5 h; how it was run: as §3

Drug uptake [3]	Drug uptake [4]	Structure (SMILES)	IC50 (FaDu) [nM]	IC50 (UMUC3) [nM]	other results
Not Active	Not Active	CCC1=C(C)c2cc3[nH]c(cc4nc(c5c6[nH]c(cc1n2)c(C)c6C(=O)C5)[C@@H](CCC(=O)OC)[C@@H]4C)c(C)c3COCc1cccc(C#Cc2cccc(Nc3ncnc4cc(OCCOC)c(OCCOC)cc34)c2)c1	23.3	76.3	Drug uptake [1]: Active; Drug uptake [2]: Active; Drug uptake [5]: Not Active
Active	Active	CCCCCCOC(C)c1c(C)c2cc3nc(c4c5[nH]c(cc6nc(cc1[nH]2)C(C)=C6CC)c(C)c5C(=O)C4)[C@@H](CCC(=O)NCc1cccc(C#Cc2cccc(Nc4ncnc5cc(OCCOC)c(OCCOC)cc45)c2)c1)[C@@H]3C (some centres undefined)	–	43.4	Drug uptake [6]: Active; Drug uptake [7]: Active
Active	Active	CCCCCCOC(C)c1c(C)c2cc3nc(c(CC(=O)OC)c4[nH]c(cc5nc(cc1[nH]2)C(C)=C5CC)c(C)c4C(=O)NCCCOCCOCCOCCCNC(=O)Cc1cccc(C#Cc2cccc(Nc4ncnc5cc(OCCOC)c(OCCOC)cc45)c2)c1)[C@@H](CCC(=O)OC)[C@@H]3C (some centres undefined)	21.4	7.5	Drug uptake [6]: Active; Drug uptake [7]: Active
Not Active	Not Active	CCCCCCOC(C)c1c(C)c2cc3nc(c(CC(=O)OC)c4[nH]c(cc5nc(cc1[nH]2)C(C)=C5CC)c(C)c4C(=O)NCc1cccc(C#Cc2cccc(Nc4ncnc5cc(OCCOC)c(OCCOC)cc45)c2)c1)[C@@H](CCC(=O)OC)[C@@H]3C (some centres undefined)	–	3.5	Drug uptake [6]: Active; Drug uptake [7]: Active
Not Active	Not Active	C=Cc1c(C)c2cc3nc(c(CC(=O)OC)c4[nH]c(cc5nc(cc1[nH]2)C(C)=C5CC)c(C)c4C(=O)NCCNC(=O)COCC(=O)NCCCOCCOCCOCCCNC(=O)Cc1cccc(C#Cc2cccc(Nc4ncnc5cc(OCCOC)c(OCCOC)cc45)c2)c1)[C@@H](CCC(=O)OC)[C@@H]3C	88.6	59.2	–
Not Active	Not Active	CCC1=C(C)c2cc3[nH]c(c(C)c3CC)c(-c3ccc(C(=O)NCc4ccc(C#Cc5cccc(Nc6ncnc7cc(OCCOC)c(OCCOC)cc67)c5)cc4)cc3)c3nc(c4c5[nH]c(cc1n2)c(C)c5C(=O)C4)[C@@H](CCC(=O)OC)[C@@H]3C	> 10000	–	–
Not Active	Not Active	CCC1c2cc3[nH]c4c(c5nc(cc6[nH]c(cc(n2)C1C)c(C(C)OCc1cccc(C#Cc2cccc(Nc7ncnc8cc(OCCOC)c(OCCOC)cc78)c2)c1)c6C)[C@@H](C)[C@@H]5CCC(=O)OC)CC(=O)c4c3C (some centres undefined)	–	16.8	–
Active	Active	CCC1=C(C)c2cc3[nH]c(cc4nc(c5c6[nH]c(cc1n2)c(C)c6C(=O)C5)[C@@H](CCC(=O)O)[C@@H]4C)c(C)c3C(C)OCc1ccc(C#Cc2cccc(Nc3ncnc4cc(OCCOC)c(OCCOC)cc34)c2)cc1 (some centres undefined)	59.6	34.4	–
Not Active	Not Active	CCC1c2cc3[nH]c4c(c5nc(cc6[nH]c(cc(n2)C1C)c(C(C)OCc1cccc(C#Cc2cccc(Nc7ncnc8cc(OCCOC)c(OCCOC)cc78)c2)c1)c6C)[C@@H](C)[C@@H]5CCC(=O)O)CC(=O)c4c3C (some centres undefined)	–	8.9	–
Not Active	Not Active	C=Cc1c(C)/c2[nH]/c1=C\C1=NC(=C\C3=C(C)C4C(=O)N(Cc5cccc(C#Cc6cccc(Nc7ncnc8cc(OCCOC)c(OCCOC)cc78)c6)c5)C(=O)/C(=C5N=C(\C=2)[C@@H](C)[C@@H]/5CCC(=O)OC)C4N3)/C(CC)=C1C (some centres undefined)	–	–	–

More lines, now with the values behind:

Structure (SMILES)	Drug uptake [3]	Drug uptake [4]	IC50 (FaDu) [nM]	IC50 (UMUC3) [nM]	other results
C=Cc1c(C)c2cc3nc(c(CC(=O)OC)c4[nH]c(cc5nc(cc1[nH]2)C(C)=C5CC)c(C)c4C(=O)NCc1cccc(I)c1)[C@@H](CCC(=O)OC)[C@@H]3C	–	–	13.8	28.2	–
C=Cc1c(C)c2cc3nc(c(CC(=O)OC)c4[nH]c(cc5nc(cc1[nH]2)C(C)=C5CC)c(C)c4C(=O)NCCNC(=O)COCC(=O)NCCCOCCOCCOCCCNC(=O)Cc1cccc(I)c1)[C@@H](CCC(=O)OC)[C@@H]3C	Not Active	Not Active	19.2	26.4	–
C=Cc1c(C)c2cc3nc(c(CC(=O)NCc4cccc(C#Cc5cccc(Nc6ncnc7cc(OCCOC)c(OCCOC)cc67)c5)c4)c4[nH]c(cc5nc(cc1[nH]2)C(C)=C5CC)c(C)c4C(=O)OC)[C@@H](CCC(=O)OC)[C@@H]3C	–	–	166	45	–
CCCCCCOC(C)c1c(C)c2cc3nc(c4c5[nH]c(cc6nc(cc1[nH]2)C(C)=C6CC)c(C)c5C(=O)C4)[C@@H](CCC(=O)NCc1cccc(I)c1)[C@@H]3C (some centres undefined)	–	–	520	187	–
CCCCCCOC(C)c1c(C)c2cc3nc(c(CC(=O)OC)c4[nH]c(cc5nc(cc1[nH]2)C(C)=C5CC)c(C)c4C(=O)NCCCOCCOCCOCCCNC(=O)Cc1cccc(I)c1)[C@@H](CCC(=O)OC)[C@@H]3C (some centres undefined)	–	–	15.4	6.8	–
CCC1=C(C)c2cc3[nH]c(cc4nc(c5c6[nH]c(cc1n2)c(C)c6C(=O)C5)[C@@H](CCC(=O)O)[C@@H]4C)c(C)c3C(C)OCc1cccc(C#Cc2cccc(Nc3ncnc4cc(OCCOC)c(OCCOC)cc34)c2)c1 (some centres undefined)	–	–	31.8	54.8	Drug uptake [8]: Active; Drug uptake [5]: Not Active; Drug uptake [9]: Active
CCCCCCOC(C)c1c(C)c2cc3nc(c4c5[nH]c(cc6nc(cc1[nH]2)C(C)=C6CC)c(C)c5C(=O)C4)[C@@H](CCC(=O)NC(CCC(=O)NCc1cccc(C#Cc2cccc(Nc4ncnc5cc(OCCOC)c(OCCOC)cc45)c2)c1)(CCC(=O)NCc1cccc(C#Cc2cccc(Nc4ncnc5cc(OCCOC)c(OCCOC)cc45)c2)c1)CCC(=O)NCc1cccc(C#Cc2cccc(Nc4ncnc5cc(OCCOC)c(OCCOC)cc45)c2)c1)[C@@H]3C (some centres undefined)	Not Active	Not Active	–	–	–
C=Cc1c(C)c2cc3nc(c(CC(=O)OC)c4[nH]c(cc5nc(cc1[nH]2)C(C)=C5CC)c(C)c4C(=O)NCc1cccc(C#Cc2cccc(Nc4ncnc5cc(OCCOC)c(OCCOC)cc45)c2)c1)[C@@H](CCC(=O)OC)[C@@H]3C	–	–	33.4	39.6	–
CCC1=C(C)c2cc3[nH]c(c(C)c3CC)c(-c3ccc(C(=O)NCc4ccc(I)cc4)cc3)c3nc(c4c5[nH]c(cc1n2)c(C)c5C(=O)C4)[C@@H](CCC(=O)OC)[C@@H]3C	Not Active	Not Active	1250	196	–
CCCCCCOC(C)c1c(C)c2cc3nc(c(CC(=O)OC)c4[nH]c(cc5nc(cc1[nH]2)C(C)=C5CC)c(C)c4C(=O)NCc1cccc(I)c1)[C@@H](CCC(=O)OC)[C@@H]3C (some centres undefined)	Not Active	Not Active	–	–	–
